Test results from ChEMBL document CHEMBL1921792, “Synthesis and anticonvulsant activity of trans- and cis-2-(2,6-dimethylphenoxy)-N-(2- or 4-hydroxycyclohexyl)acetamides and their amine analogs” (Bioorg Med Chem, 2011).
Calls of active or inactive are those of the source. The rule behind the calls is not given here.

Key:
N1E-115 = test: Blockade of voltage-gated sodium channel in mouse N1E-115 cells assessed as stimulation at 100 umol at -90 mV holding potential by whole-cell patch clamp electrophysiological assay relative to control; assay type: cell-based
Summary of the method: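 Whole-cell patch clamp with borosilicate glass electrodes on single cultured N1E-115 neuroblastoma cells. Compound at 100 µmol, holding potential -90 mV. Voltage-dependent sodium current expressed as % of control stimulation (no compound). Results from 5–8 cells averaged with SEM; significance by Student's t-test.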

Rattus norvegicus [1] = test: Neurotoxicity in rat assessed as neurological deficit at 30 mg/kg, po after 0.25 hrs […]; assay type: toxicity, organism-based; design: dose 30 mg/kg, route oral; conditions: in vivo
Summary of the method: (§1)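 Rats given the compound, suspended in 0.5% methylcellulose, by the stated route and dose. Neurological deficit was recorded at the listed times as ataxia and loss of placing response and muscle tone. Reported as number of rats showing toxicity/number tested.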

Mus musculus [2] = test: Anticonvulsant activity against subcutaneous pentylenetetrazole-induced seizures in mouse at 100 mg/kg, ip after 0.5 hrs; assay type: functional, organism-based; design: dose 100 mg/kg
Summary of the method: (§2)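 Phase I screen in mice. Compound given ip as a suspension in 0.5% methylcellulose, read at 30 min and 4 h. Pentylenetetrazole 85 mg/kg in 0.9% NaCl was injected sc into the posterior midline and animals watched ≥30 min. Protection meant no clonic spasm lasting ≥5 s. Groups of 1–8 animals; result is protected/tested.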

Mus musculus [3] = test: Anticonvulsant activity in mouse assessed as protection against maximal electric shock-induced seizures at 300 mg/kg, ip after 0.5 hrs; assay type: functional, organism-based; design: dose 300 mg/kg
Summary of the method: (§3)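 Phase I maximal electroshock screen in mice. Compound given ip as a suspension in 0.5% methylcellulose at 30, 100 or 300 mg/kg, tested at 30 min and 4 h. Small groups (1–8); result is number protected/number tested.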

Mus musculus [4] = test: Anticonvulsant activity in mouse assessed as protection against maximal electric shock-induced seizures at 100 mg/kg, ip after 0.5 hrs; assay type: functional, organism-based; design: dose 100 mg/kg; summary of the method: as §3
Mus musculus [5] = test: Neurotoxicity in mouse assessed as inability to maintain equilibrium on rotarod at 100 mg/kg, ip after 4 hrs by rotarod test; assay type: toxicity, organism-based; design: dose 100 mg/kg, route intraperitoneal; conditions: in vivo
Summary of the method: (§4)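 Drug given ip to mice as a suspension in 0.5% methylcellulose. At the stated time after dosing, each mouse was placed on a 1 inch knurled rod turning at 6 rpm. Neurotoxicity = inability to stay balanced at least 1 min in each of three trials. Scored as animals toxic/animals tested in small groups.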

Mus musculus [6] = test: Anticonvulsant activity in mouse assessed as protection against maximal electric shock-induced seizures at 30 mg/kg, ip after 4 hrs; assay type: functional, organism-based; design: dose 30 mg/kg; summary of the method: as §3
Rattus norvegicus [7] = test: Neurotoxicity in rat assessed as neurological deficit at 30 mg/kg, po after 2 hrs […]; assay type: toxicity, organism-based; design: dose 30 mg/kg, route oral; conditions: in vivo; summary of the method: as §1
Mus musculus [8] = test: Anticonvulsant activity against subcutaneous pentylenetetrazole-induced seizures in mouse at 300 mg/kg, ip after 4 hrs; assay type: functional, organism-based; design: dose 300 mg/kg; summary of the method: as §2
Mus musculus [9] = test: Anticonvulsant activity against subcutaneous pentylenetetrazole-induced seizures in mouse at 300 mg/kg, ip after 0.5 hrs; assay type: functional, organism-based; design: dose 300 mg/kg; summary of the method: as §2
Rattus norvegicus [10] = test: Neurotoxicity in rat assessed as neurological deficit at 30 mg/kg, po after 4 hrs by rotarod test; assay type: toxicity, organism-based; design: dose 30 mg/kg, route oral; conditions: in vivo; summary of the method: as §1
Mus musculus [11] = test: Anticonvulsant activity in mouse assessed as protection against maximal electric shock-induced seizures at 100 mg/kg, ip after 4 hrs; assay type: functional, organism-based; design: dose 100 mg/kg; summary of the method: as §3
Mus musculus [12] = test: Anticonvulsant activity in mouse assessed as protection against maximal electric shock-induced seizures at 30 mg/kg, ip after 0.5 hrs; assay type: functional, organism-based; design: dose 30 mg/kg; summary of the method: as §3
Rattus norvegicus [13] = test: Neurotoxicity in rat assessed as neurological deficit at 30 mg/kg, po after 0.5 hrs […]; assay type: toxicity, organism-based; design: dose 30 mg/kg, route oral; conditions: in vivo; summary of the method: as §1
Mus musculus [14] = test: Neurotoxicity in mouse assessed as inability to maintain equilibrium on rotarod at 30 mg/kg, ip after 0.5 hrs by rotarod test; assay type: toxicity, organism-based; design: dose 30 mg/kg, route intraperitoneal; conditions: in vivo; summary of the method: as §4
Mus musculus [15] = test: Neurotoxicity in mouse assessed as inability to maintain equilibrium on rotarod at 300 mg/kg, ip after 4 hrs by rotarod test; assay type: toxicity, organism-based; design: dose 300 mg/kg, route intraperitoneal; conditions: in vivo; summary of the method: as §4
Mus musculus [16] = test: Anticonvulsant activity in mouse assessed as protection against maximal electric shock-induced seizures at 300 mg/kg, ip after 4 hrs; assay type: functional, organism-based; design: dose 300 mg/kg; summary of the method: as §3
Rattus norvegicus [17] = test: Anticonvulsant activity in rat assessed as protection against maximal electric shock-induced seizures at 30 mg/kg, po after 0.25 hrs; assay type: functional, organism-based; design: dose 30 mg/kg
Summary of the method: (§5)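 MES test in rats dosed orally at 30 mg/kg as a suspension in 0.5% methylcellulose, read at 0.25–4 h. Four rats per time point; result is protected/tested.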

Rattus norvegicus [18] = test: Neurotoxicity in rat assessed as neurological deficit at 30 mg/kg, po after 1 hr […]; assay type: toxicity, organism-based; design: dose 30 mg/kg, route oral; conditions: in vivo; summary of the method: as §1
Mus musculus [19] = test: Anticonvulsant activity against subcutaneous pentylenetetrazole-induced seizures in mouse at 100 mg/kg, ip after 4 hrs; assay type: functional, organism-based; design: dose 100 mg/kg; summary of the method: as §2
Mus musculus [20] = test: Anticonvulsant activity against subcutaneous pentylenetetrazole-induced seizures in mouse at 30 mg/kg, ip after 4 hrs; assay type: functional, organism-based; design: dose 30 mg/kg; summary of the method: as §2
Rattus norvegicus [21] = test: Anticonvulsant activity in rat assessed as protection against maximal electric shock-induced seizures at 30 mg/kg, po after 0.5 hrs; assay type: functional, organism-based; design: dose 30 mg/kg; summary of the method: as §5
Mus musculus [22] = test: Neurotoxicity in mouse assessed as inability to maintain equilibrium on rotarod at 300 mg/kg, ip after 0.5 hrs by rotarod test; assay type: toxicity, organism-based; design: dose 300 mg/kg, route intraperitoneal; conditions: in vivo; summary of the method: as §4
Mus musculus [23] = test: Anticonvulsant activity against subcutaneous pentylenetetrazole-induced seizures in mouse at 30 mg/kg, ip after 0.5 hrs; assay type: functional, organism-based; design: dose 30 mg/kg; summary of the method: as §2
Mus musculus [24] = test: Neurotoxicity in mouse assessed as inability to maintain equilibrium on rotarod at 30 mg/kg, ip after 4 hrs by rotarod test; assay type: toxicity, organism-based; design: dose 30 mg/kg, route intraperitoneal; conditions: in vivo; summary of the method: as §4

Structure (SMILES): Nc1nnc(-c2cccc(Cl)c2Cl)c(N)n1
- Activity (N1E-115): 67%

Structure (SMILES): Cc1cccc(C)c1OCC(=O)NC1CCC(O)CC1.Cl (racemic)
- Activity (Rattus norvegicus [1]): Non-toxic
- Activity (Mus musculus [2]): inactive
- Activity (Mus musculus [3]): Active
- Activity (Mus musculus [4]): Active
- Activity (Mus musculus [5]): Non-toxic
- Activity (Mus musculus [6]): inactive
- Activity (Rattus norvegicus [7]): Non-toxic
- Activity (Mus musculus [8]): inactive
- Activity (Mus musculus [9]): Active
- Activity (Rattus norvegicus [10]): Non-toxic
- Activity (Mus musculus [11]): inactive
- Activity (Mus musculus [12]): inactive
- Activity (Rattus norvegicus [13]): Non-toxic
- Activity (Mus musculus [14]): Non-toxic
- Activity (Mus musculus [15]): Non-toxic
- Activity (Mus musculus [16]): inactive
- Activity (Rattus norvegicus [17]): Active
- Activity (Rattus norvegicus [18]): Non-toxic
- Activity (Mus musculus [19]): inactive
- Activity (Mus musculus [20]): inactive
- Activity (Rattus norvegicus [21]): Active
- Activity (Mus musculus [22]): Toxic
- Activity (Mus musculus [23]): inactive
- Activity (Mus musculus [24]): Non-toxic
